Only some compounds are listed: those with a hit (about 1.4% of all), similar ones and a draw of the others.
NR2E3 ag-1: agonists of human NR2E3 nuclear receptor. Q9Y5X4. 360,000 tested, 0.35% active. inhibition of corepressor binding, % at 3.98 µM. AID 602229. CHO-S Gal4-NCOR/VP16-NR2E3 two-hybrid, luciferase;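 active = inhibition above the mean of all tested compounds plus 3 SD, cut at about 70% in these data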;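 also: 0% = DMSO with NR2E3 transfected cells and 100% = cells lacking NR2E3 construct; higher means lower luciferase signal from less NR2E3 corepressor binding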
PG9 binder: PG9 antibody binding by small molecule; inhibition, % at 6.7 µM; TR-FRET gp120-PG9 antibody binding; 360,000 tested, 0.43% active; in the data active = inhibition above about 8.5%
NR1D1 modulator: modulates human Rev-erb alpha binding to DNA; P20393; Rev-erbα–FITC-DNA binding, fluorescence polarization, 90 min; activity, % at 10 µM; 370,000 tested, 0.79% active;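 active = activity above about 14%, limit read from the data; passing the limit was not always enough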;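 also: 0% = DMSO wells with 35 nM protein and 100% = DMSO wells with 750 nM protein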
Target sequence (P20393 whole entry, looked up): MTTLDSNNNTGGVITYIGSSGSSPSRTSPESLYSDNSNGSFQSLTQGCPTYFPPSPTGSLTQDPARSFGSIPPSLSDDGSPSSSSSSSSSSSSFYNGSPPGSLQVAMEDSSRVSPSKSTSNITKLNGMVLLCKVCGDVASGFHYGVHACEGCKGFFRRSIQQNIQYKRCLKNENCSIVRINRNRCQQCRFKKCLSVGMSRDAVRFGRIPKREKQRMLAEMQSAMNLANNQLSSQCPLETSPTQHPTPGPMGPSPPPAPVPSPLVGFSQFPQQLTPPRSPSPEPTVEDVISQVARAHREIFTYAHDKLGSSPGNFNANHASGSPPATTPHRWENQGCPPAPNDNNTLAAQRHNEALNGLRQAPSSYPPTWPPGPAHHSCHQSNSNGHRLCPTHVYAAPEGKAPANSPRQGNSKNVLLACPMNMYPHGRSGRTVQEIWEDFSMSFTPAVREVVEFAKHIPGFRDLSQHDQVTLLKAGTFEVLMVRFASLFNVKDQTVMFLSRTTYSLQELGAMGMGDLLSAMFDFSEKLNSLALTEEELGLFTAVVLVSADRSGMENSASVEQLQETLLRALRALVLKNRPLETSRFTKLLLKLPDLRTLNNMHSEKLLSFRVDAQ
NR2E3 ag-2: activates human photoreceptor nuclear receptor NR2E3; GST-NR2E3/biotin-RetCOR TR-FRET, 1536-well; inhibition of corepressor binding, % at 4.78 µM; 320,000 tested, 0.12% active; AID 2300;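 active = percent inhibition above the cutoff of mean plus 3 SD of all tested compounds, set per screening campaign, cut at about 20% in these data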;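 also: 0% = DMSO wells and 100% = biotin wells as full block of FRET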
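Test system: GST-NR2E3 and biotin-RetCOR proteins | Quantity: 1.35 nM GST-tagged NR2E3 final | Medium: Tris pH 7.5 | Also added: 7 nM biotin-RetCOR | Dosing: Compound at 4.8 µM, single dose | Timing: 5 h at 4 °C | Detection: Time-resolved FRET | Read-out basis: Percent inhibition | Benchmarks: Biotin wells as high control, 0.6% DMSO wells as low control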
NR2E3 ag conf: NR2E3 agonism confirmed in two-hybrid assay; shares compounds with NR2E3 ag-1; CHO-S mammalian two-hybrid NR2E3-NCOR, luciferase luminescence; inhibition, % at 3.98 µM; 2,300 tested, 51% active;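 active = average inhibition above a cutoff equal to the mean inhibition of all tested compounds plus one SD, cut at about 70% in these data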;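 also: 0% = DMSO in NR2E3 cells and 100% = DMSO in cells lacking NR2E3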
GAL4-VP16 luc: counter-screen for NR2E3 agonists: GAL4-VP16 reporter inhibitors; shares compounds with NR2E3 ag-1; CHO-S GAL4-VP16 luciferase reporter, luminescence; inhibition, % at 3.98 µM; 2,300 tested, 29% active; AID 624379;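 active = mean inhibition above a cutoff equal to the average over all tested compounds plus one standard deviation, cut at about 70% in these data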;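 also: luciferase from a UAS reporter driven by GAL4-VP16 transactivation; 0% = DMSO with VP16-transfected cells and 100% = DMSO with cells lacking VP16; higher means less reporter light so more repression of VP16 activity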
* marks the source's active call; other numbers are inactive results; · = no result given; ! = a repeat was not active.

SMILES | NR2E3 ag-1 | PG9 binder | NR1D1 modulator | NR2E3 ag-2 | NR2E3 ag conf | GAL4-VP16 luc
CCn1nc(C)cc1C(=O)NC1CCCc2c1cnn2-c1ccc(C)c(C)c1 (stereo not drawn) | 58 | -1 | 6 | -2 | 55 | 40
CC1=NN(C(N)=S)C(=O)C1N=Nc1ccccc1C (stereo not drawn) | 74* | -2 | 17 | -5 | -2 | -35
O=C1c2ccccc2C(=O)c2[nH]c(=O)[nH]c21 | 68 | -20 | -14 | -4 | 75* | 32
Cc1nnsc1C(=O)NC1CCCc2c1cnn2-c1ccc(F)cc1F (stereo not drawn) | 96* | -1 | -9 | 1 | 71* | 64
CCc1nnc(NC(=O)c2ccc(S(=O)(=O)N(CC(C)C)CC(C)C)cc2)o1 | 103* | 0 | -1 | -1 | 99* | 39
Cc1ccc[n+](C2C(c3ccc([N+](=O)[O-])cc3)C(C#N)=C([S-])NC2(O)C2CC2)c1 (stereo not drawn) | 15 | 1 | 6 | 3 | · | ·
C=C(C)Cn1c(=O)c2c(nc3n2CC(C)CN3Cc2ccccc2)n(C)c1=O (stereo not drawn) | 63 | -1 | -1 | -1 | 13 | -20
O=C(c1ccccc1)c1ccc(Cn2cc(-c3ccccc3)nn2)cc1 | 64 | -1 | 0 | -3 | 84* | 64
Cc1ccc(S(=O)(=O)N(CC(=O)Nc2ccccc2C(=O)O)c2ccccc2C)cc1 | 2 | -3 | -2 | 3 | · | ·
COc1ccc(S(=O)(=O)Oc2ccc3ccccc3c2)cc1 | -88 | 2 | -3 | -6 | · | ·
Cc1ccc(Cn2nnc3c2-c2cc(F)ccc2S(=O)(=O)N(C(C)(C)C)C3)cc1 | · | · | 4 | · | · | ·
CCn1cc(CN(C)S(=O)(=O)c2ccc3ccccc3c2)c(C)n1 | 66 | 1 | 1 | 2 | 88* | 71*
CC(=O)c1c(C)[nH]c(C(=O)COc2cc(C)ccc2C(C)C)c1C | 85* | 0 | -3 | -1 | 91* | 79*
c1ccc(CNc2ncnc3ccccc23)cc1 | 80*! | -2 | -1 | 0 | 72* | 71*
COC(=O)[C@]12C[C@H](CC(=O)N3CCC(c4ccccc4)CC3)C(=O)N(Cc3cccc4ccccc34)C1=C[C@H](C1CCCC1)O[C@@H]2C | · | · | -4 | · | · | ·
COc1ccc(CCNC(=O)Cc2ccc(OCc3ccccc3)c(OC)c2[N+](=O)[O-])cc1OCc1ccccc1 | 101* | -1 | -4 | 2 | 88* | 73*
COC(=O)c1c(-c2ccc(C)cc2)csc1NC(=O)Cc1ccc(OC)c(OC)c1 | 57 | -1 | 10 | · | 22 | 32
COc1ccc(N2CCN(c3ncnc4c3[nH]c3ccccc34)CC2)cc1 | 77* | -3 | 2 | -1 | 95* | 81*
CCOc1ccc(C(CC(=O)O)NC(=O)c2sc3ccccc3c2Cl)cc1 (stereo not drawn) | 0 | 8 | 5 | 9 | · | ·
O=C(Nc1nnc(-c2ccccc2)s1)c1ccc(F)cc1 | 14 | 6 | 9 | -2 | · | ·
COC(=O)C1=C(C)N(C)C(=NCC2CC2)NC1c1ccc(Cl)cc1 (stereo not drawn) | · | 0 | -6 | · | · | ·
COCCCNC(=O)C[C@H]1C[C@@]2(C(=O)OC)C(=C[C@H](C(C)C)O[C@@H]2C2CC2)N(Cc2ccc3c(c2)OCO3)C1=O | · | · | -1 | · | · | ·
Cc1ccnc(NC(=O)CCCOc2cc(=O)n(C)c3ccccc23)c1 | 58 | -1 | 5 | 1 | 73* | 28
COc1ccc(CN(C)S(=O)(=O)c2nnc(NC(=O)c3cccc(OC)c3)s2)cc1 | 19 | 1 | -4 | 4 | · | ·
CCN(CC)S(=O)(=O)c1ccc(N2CCOCC2)c(NS(=O)(=O)c2cc(C(C)(C)C)ccc2C)c1 | 50 | -2 | -7 | 1 | 66 | -18
O=C(CCC(=O)N1CCN(c2ccc(Cl)c(Cl)c2)CC1)c1ccccc1 | 91* | -1 | 3 | 1 | 96* | 76*
COc1ccc(S(=O)(=O)N2CCCCC2)cc1NC(=S)Nc1ccccc1 | 91* | 0 | 3 | -3 | 86* | -12
CCOC(=O)c1csc(-c2ccc(COC(=O)c3ccccc3)o2)n1 | -92 | · | · | · | · | ·
Nc1nc(Cl)cc(N2CCC(c3cc(-c4ccc(Cl)cc4)n[nH]3)CC2)n1 | 91* | -1 | 4 | 4 | 98* | 73*
O=C(NCCCSc1ccccc1)c1cc(Cl)ccc1O | 78* | -2 | 1 | · | 99* | 87*

Screening data: PubChem BioAssay, several laboratories
